Experimental findings from ChEMBL document CHEMBL5030510, “Designed β-Hairpins Inhibit LDH5 Oligomerization and Enzymatic Activity” (J Med Chem, 2021) are described below.

What is called IC50 is the point on the concentration scale where inhibition reaches its midpoint.

This assay concerns the target L-lactate dehydrogenase A chain (Homo sapiens, UniProt P00338). The experiment in a line: Inhibition of recombinant full length N-terminal His-tagged human LDHA expressed in Escherichia coli using pyruvate as substrate and NADH as cofactor incubated for 2 hrs by fluorescence assay. A digest of the protocol: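 Reassociation activity assay: 900 nM LDHA stock in phosphate pH 7.4/EDTA/0.05% BSA, acidified 2 min with glycine pH 2.5/BSA. Peptide added in 0.25 M phosphate pH 7.6 and incubated 2 h at RT. Aliquot diluted, then pyruvate (3 mM final) and NADH (0.3 mM final) added. IC50 from dose-response fit.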
As to `CC(C)C[C@@H]1NC(=O)[C@H](CCCNC(=N)N)NC(=O)[C@H](CCCNC(=N)N)NC(=O)[C@@H](NC(=O)CN)CSSC[C@@H](C(=O)N[C@@H](CCCNC(=N)N)C(=O)NCC(=O)N[C@@H](CCCNC(=N)N)C(=O)O)NC(=O)[C@H](C(C)C)NC(=O)[C@H]([C@@H](C)O)NC(=O)[C@H](Cc2ccccc2)NC(=O)[C@@H]2CSSC[C@H](NC1=O)C(=O)N[C@@H](CC(=O)O)C(=O)N[C@@H](CCCNC(=N)N)C(=O)N[C@@H](Cc1ccccc1)C(=O)N[C@@H](Cc1c[nH]c3ccccc13)C(=O)N2`, the IC50 is 10.4 µM.
With `CC(C)C[C@@H]1NC(=O)[C@H](CCCNC(=N)N)NC(=O)[C@H](CCCNC(=N)N)NC(=O)[C@@H](NC(=O)CN)CSSC[C@@H](C(=O)N[C@@H](CCCNC(=N)N)C(=O)NCC(=O)N[C@@H](CCCNC(=N)N)C(=O)O)NC(=O)[C@H](C(C)C)NC(=O)[C@H]([C@@H](C)O)NC(=O)[C@H](Cc2ccccc2)NC(=O)[C@@H]2CSSC[C@H](NC1=O)C(=O)N[C@@H](Cc1ccc(O)cc1)C(=O)N[C@@H](CCCCN)C(=O)N[C@@H](CCC(N)=O)C(=O)N[C@@H](CCCNC(=N)N)C(=O)N2`, the half-maximal inhibitory concentration (IC50) is 24 µM.
With `CC(=O)NCC(=O)N[C@@H](CC(N)=O)C(=O)N[C@@H](Cc1ccc(O)cc1)C(=O)N[C@H](C(=O)N[C@@H](Cc1c[nH]c2ccccc12)C(=O)N[C@@H](CC(C)C)C(N)=O)[C@@H](C)O`, the half-inhibitory concentration (IC50) was > 40 µM.
The figure for `CC(C)C[C@@H]1NC(=O)[C@H](CCCNC(=N)N)NC(=O)[C@H](CCCNC(=N)N)NC(=O)[C@@H](NC(=O)CN)CSSC[C@@H](C(=O)N[C@@H](CCCNC(=N)N)C(=O)NCC(=O)N[C@@H](CCCNC(=N)N)C(=O)O)NC(=O)[C@H](Cc2ccc(O)cc2)NC(=O)[C@H]([C@@H](C)O)NC(=O)[C@H](C(C)C)NC(=O)[C@@H]2CSSC[C@H](NC1=O)C(=O)N[C@@H](Cc1ccc(O)cc1)C(=O)N[C@@H](CCCCN)C(=O)N[C@@H](CCC(N)=O)C(=O)N[C@@H](CCCNC(=N)N)C(=O)N2` is 36.6 µM.
For `CC(C)C[C@@H]1NC(=O)[C@H](CCCNC(=N)N)NC(=O)[C@H](CCCNC(=N)N)NC(=O)[C@@H](NC(=O)CN)CSSC[C@@H](C(=O)N[C@@H](CCCNC(=N)N)C(=O)NCC(=O)N[C@@H](CCCNC(=N)N)C(=O)O)NC(=O)[C@H](C(C)C)NC(=O)[C@H]([C@@H](C)O)NC(=O)[C@H](Cc2ccccc2)NC(=O)[C@@H]2CSSC[C@H](NC1=O)C(=O)N[C@@H](Cc1c[nH]c3ccccc13)C(=O)N[C@@H](Cc1ccccc1)C(=O)N[C@@H](CCCNC(=N)N)C(=O)N[C@@H](Cc1ccc(O)cc1)C(=O)N2` the value was 4.5 µM; for `CC[C@H](C)[C@@H]1NC(=O)[C@H](Cc2ccc(O)cc2)NC(=O)[C@H](CC(N)=O)NC(=O)[C@@H]2CSSC[C@H](NC(=O)[C@H](CC(C)C)NC(=O)[C@H](CCCNC(=N)N)NC(=O)[C@H](CCCNC(=N)N)NC(=O)[C@@H](NC(=O)CN)CSSC[C@@H](C(=O)N[C@@H](CCCNC(=N)N)C(=O)NCC(=O)N[C@@H](CCCNC(=N)N)C(=O)O)NC1=O)C(=O)N[C@@H](Cc1ccc(O)cc1)C(=O)N[C@@H](CCCCN)C(=O)N[C@@H](CCC(N)=O)C(=O)N[C@@H](CC(C)C)C(=O)N2`, > 40 µM; for `CC(C)C[C@@H]1NC(=O)[C@H](CCCNC(=N)N)NC(=O)[C@H](CCCNC(=N)N)NC(=O)[C@@H](NC(=O)CN)CSSC[C@@H](C(=O)N[C@@H](CCCNC(=N)N)C(=O)NCC(=O)N[C@@H](CCCNC(=N)N)C(=O)O)NC(=O)[C@H](C(C)C)NC(=O)[C@H](CC(C)C)NC(=O)[C@H](CC(=O)O)NC(=O)[C@@H]2CSSC[C@H](NC1=O)C(=O)N[C@@H](Cc1ccc(O)cc1)C(=O)N[C@@H](CCCCN)C(=O)N[C@@H](CCC(N)=O)C(=O)N[C@@H](CCCNC(=N)N)C(=O)N2`, 27.3 µM.
Turning to `CC[C@H](C)[C@H](NC(=O)CNC(=O)[C@H](CC(N)=O)NC(=O)[C@H](CCC(N)=O)NC(C)=O)C(=O)N[C@@H](CO)C(=O)N[C@@H](CC(=O)O)C(=O)N[C@@H](CC(C)C)C(=O)N[C@H](C(=O)N[C@@H](CCCCN)C(N)=O)C(C)C`, the IC50 was > 40 µM.
